Converted amounts (≈) assume the structure as drawn.
Key:
[1] = Solubility was determined; format: physicochemical
[2] = Percent hemolysis for an erythrocyte suspension at 1% hemocrait at the concentration of 10 g/ L; format: functional, Homo sapiens
Method in brief: (§1)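 Washed human red cells at 1% hematocrit (8-9 × 10^7 cells/mL) in phosphate saline pH 7.4 were mixed 1:1 with surfactant/Pluronic F-68 dispersion in 9‰ NaCl and shaken 1 h at 37 °C. After centrifugation, supernatant hemoglobin was read at 540 nm. % hemolysis = 100 (OD_test − OD_NaCl)/(OD_H2O − OD_NaCl), with 9‰ NaCl as the 0% control and water as the 100% control.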

[3] = Percent hemolysis for an erythrocyte suspension at 1% hemocrait at the concentration of 10 g/1g per L; format: functional, Homo sapiens; method in brief: as §1
[4] = Percent hemolysis for an erythrocyte suspension at 1% hemocrait at the concentration of 20 g/ L; format: functional, Homo sapiens; method in brief: as §1
[5] = Percent hemolysis for an erythrocyte suspension at 1% hemocrait at the concentration of 20 g/10 g per L; format: functional, Homo sapiens; method in brief: as §1
[6] = Hemolytic effect on human red blood cells when dispersed in Pluronic F-68 at the concentration of 40 g/20 g per L; format: functional
Method in brief: (§2)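 Human erythrocytes were freed of plasma and buffy coat (3300 rpm, 10 min, 10 °C), washed three times in isotonic phosphate saline pH 7.4, then suspended at 1% hematocrit. 2 mL suspension plus an equal volume of surfactant dispersion in Pluronic F-68 / 9‰ NaCl (g compound/g Pluronic per L) was shaken 1 h at 37 °C. Hemolysis was scored visually (0 to ++++).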

[7] = Hemolytic effect on human red blood cells when dispersed in Pluronic F-68 at the concentration of 10 g/1g per L; format: functional; method in brief: as §2
[8] = Hemolytic effect on human red blood cells when dispersed in Pluronic F-68 at the concentration of 20 g/10 g per L; format: functional; method in brief: as §2
Mus musculus [9] = assay: Toxicity in mice when dispersed in Pluronic F-68 in […] aqueous NaCl of 20 g/10 g per L at the concentration of 455,mg/Kg body weight; format: functional
Method in brief: (§3)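 Single tail-vein injection into mice of about 20 g, about 0.5 mL (25 mL/kg body weight) per animal. The test article was a solution or dispersion of surfactant in Pluronic F-68, given as g compound/g Pluronic per L, in 9‰ aqueous NaCl. Symptoms, behavior, mortality and body-weight gain were recorded for 80 days after injection. Survival was reported as survivors/injected in a series of 10 mice.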

Mus musculus [10] = assay: Toxicity in mice when dispersed in Pluronic F-68 in […] aqueous NaCl of 42 g/22 g per L at the concentration of 1035 mg/kg body weight; format: functional; method in brief: as §3
Mus musculus [11] = assay: Toxicity in mice when dispersed in Pluronic F-68 in […] aqueous NaCl of 50 g/15 g per L at the concentration of 1187 mg/kg body weight; format: functional; method in brief: as §3
[12] = Growth inhibition towards Namalva Lymphoblastoid Cell Culture at the concentration of 0.05 g/L after dispersion in pluronic F-68; format: functional; settings: in the assay text read “concentration of 0.1 g/L” for “concentration of 0.05 g/L”
Method in brief: (§4)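 Namalva lymphoblastoid suspension culture (RPMI with 10% fetal calf serum, 37 °C, 7% CO2). 2 mL medium at about 3.10^5 cells/mL was mixed with 2 mL test solution, in five flasks, with a reference series in parallel. Cells were counted after 4 days of incubation, and viability was read by Trypan Blue exclusion. Results are % vs controls.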

[13] = Growth inhibition towards Namalva Lymphoblastoid Cell Culture at the concentration of 0.1 g/L; format: functional; method in brief: as §4
[14] = Growth and viability inhibition towards Namalva Lymphoblastoid Cell Culture after resowing at the concentration of 0.1 g/L; format: functional
Method in brief: (§5)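 Namalva lymphoblastoid cells in suspension (RPMI, 10% fetal calf serum, 37 °C, 7% CO2). Five flasks per test, each with 2 mL medium at about 3.10^5 cells/mL plus 2 mL test solution, alongside a reference series. After 4 days the compound was removed. Cells were washed and resown in 4 mL medium, and growth and viability were reported as % vs controls.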

[15] = Growth and viability inhibition towards Namalva Lymphoblastoid Cell Culture at the concentration of 0.05 g/L after dispersion in pluronic F-68; format: functional
[16] = Viability inhibition towards Namalva Lymphoblastoid Cell Culture at the concentration of 0.05 g/L after dispersion in pluronic F-68; format: functional; method in brief: as §4
[17] = Viability inhibition towards Namalva Lymphoblastoid Cell Culture at the concentration of 0.1 g/L; format: functional; method in brief: as §4
[18] = Hemolytic effect on human red blood cells when dispersed in Pluronic F-68 at the concentration of 20 g/5 g per L; format: functional; method in brief: as §2
[19] = Hemolytic effect on human red blood cells when dispersed in Pluronic F-68 at the concentration of 40 g/10 g per L; format: functional; method in brief: as §2
[20] = Hemolytic effect on human red blood cells when dispersed in Pluronic F-68 at the concentration of 10 g/2.5g per L; format: functional; method in brief: as §2
Mus musculus [21] = assay: Toxicity in mice when dispersed in Pluronic F-68 in […] aqueous NaCl of 0.1 g and at the concentration of 2,mg/Kg body weight; format: functional; method in brief: as §3
Mus musculus [22] = assay: Toxicity in mice when dispersed in Pluronic F-68 in […] aqueous NaCl of 15 g/3.73g per L at the concentration of 371 mg/kg body weight; format: functional; method in brief: as §3
Mus musculus [23] = assay: Toxicity in mice when dispersed in Pluronic F-68 in […] aqueous NaCl of 20 g/5 g per L at the concentration of 491 mg/kg body weight; format: functional; method in brief: as §3
Mus musculus [24] = assay: Toxicity in mice when dispersed in Pluronic F-68 in […] aqueous NaCl of 40 g/10 g per L at the concentration of 1034 mg/kg body weight; format: functional
[25] = Growth inhibition towards Namalva Lymphoblastoid Cell Culture at the concentration of 0.1 g/L and after detoxification on anionic exchanger; format: functional; method in brief: as §4
[26] = Growth inhibition towards Namalva Lymphoblastoid Cell Culture at the concentration of 0.2 g/L; format: functional; method in brief: as §4
[27] = Growth and viability inhibition towards Namalva Lymphoblastoid Cell Culture after resowing at the concentration of 0.1 g/L and after detoxification on anionic exchanger; format: functional; method in brief: as §5
[28] = Growth and viability inhibition towards Namalva Lymphoblastoid Cell Culture after resowing at the concentration of 0.2 g/L; format: functional; method in brief: as §5
[29] = Viability inhibition towards Namalva Lymphoblastoid Cell Culture at the concentration of 0.1 g/L and after detoxification on anionic exchanger; format: functional; method in brief: as §4
[30] = Viability inhibition towards Namalva Lymphoblastoid Cell Culture at the concentration of 0.2 g/L; format: functional; method in brief: as §4
[31] = Percent hemolysis for an erythrocyte suspension at 1% hemocrait at the concentration of 1 g/0.05 g per L; format: functional, Homo sapiens; method in brief: as §1
[32] = Percent hemolysis for an erythrocyte suspension at 1% hemocrait at the concentration of 1 g/L; format: functional, Homo sapiens; method in brief: as §1
[33] = Hemolytic effect on human red blood cells when dispersed in Pluronic F-68 at the concentration of 10 g/5g per L; format: functional; method in brief: as §2
[34] = Hemolytic effect on human red blood cells when dispersed in Pluronic F-68 at the concentration of 1 g/0.05 g per L; format: functional; method in brief: as §2
[35] = Hemolytic effect on human red blood cells when dispersed in Pluronic F-68 at the concentration of 20 g/1 g per L; format: functional; method in brief: as §2
Mus musculus [36] = assay: Toxicity in mice when dispersed in Pluronic F-68 in […] aqueous NaCl of 0.1 g at the concentration of 2,mg/Kg body weight; format: functional; method in brief: as §3
Mus musculus [37] = assay: Toxicity in mice when dispersed in Pluronic F-68 in […] aqueous NaCl of 20 g/10 g per L at the concentration of 443 mg/kg body weight; format: functional; method in brief: as §3

## OCC(O)C(O)C(O)COC/C=C/C(F)(F)C(F)(F)C(F)(F)C(F)(F)C(F)(F)C(F)(F)C(F)(F)C(F)(F)F (stereo not given)
[1]
  solubility: 50 µg/mL (≈ 81.9 µM)
[2]
  Hemolysis: 0%
[3]
  Hemolysis: 0%
[4]
  Hemolysis: 0%
[5]
  Hemolysis: 0%
[6]
  Activity: 65.6 mM
[7]
  Activity: 16.4 mM
[8]
  Activity: 32.8 mM
Mus musculus [9]
  Survival ratio: 10
Mus musculus [10]
  Survival ratio: 8
Mus musculus [11]
  Survival ratio: 5
[12]
  Growth: 108%
[13]
  Growth: 78%
[14]
  Resowing: 100%
[15]
  Resowing: 115%
[16]
  Viability: 98%
[17]
  Viability: 97%

## O=C(CCC(F)(F)C(F)(F)C(F)(F)C(F)(F)C(F)(F)C(F)(F)C(F)(F)C(F)(F)F)OCC(O)C(O)C(O)CO (stereo not given)
[1]
  solubility: < 10 µg/mL

## OCC(O)C(O)C(O)COC/C=C/C(F)(F)C(F)(F)C(F)(F)C(F)(F)C(F)(F)C(F)(F)F (stereo not given)
[1]
  solubility: < 1000 µg/mL
[18]
  Activity: 39.2 mM
[19]
  Activity: 78.4 mM
[20]
  Activity: 19.6 mM
Mus musculus [21]
  Survival ratio: 10
Mus musculus [22]
  Survival ratio: 10
Mus musculus [23]
  Survival ratio: 8
Mus musculus [24]
  Survival ratio: 0
[13]
  Growth: 23%
[25]
  Growth: 78%
[26]
  Growth: 86%
[14]
  Resowing: 96%
[27]
  Resowing: 105%
[28]
  Resowing: 95%
[17]
  Viability: 80%
[29]
  Viability: 93%
[30]
  Viability: 98%

## O=C(CCC(F)(F)C(F)(F)C(F)(F)C(F)(F)C(F)(F)F)OCC(O)C(O)C(O)CO (stereo not given)
[1]
  solubility: 500 µg/mL (≈ 1050 µM)

## OCC(O)C(O)C(O)COC/C=C/C(F)(F)C(F)(F)C(F)(F)C(F)(F)F (stereo not given)
[1]
  solubility: < 5000 µg/mL
[31]
  Hemolysis: 0%
[32]
  Hemolysis: 0%
[33]
  Activity: 24.4 mM
[34]
  Activity: 2.4 mM
[35]
  Activity: 48.7 mM
Mus musculus [36]
  Survival ratio: 10
Mus musculus [37]
  Survival ratio: 9
[13]
  Growth: 32%
[25]
  Growth: 125%
[14]
  Resowing: 106%
[27]
  Resowing: 105%
[17]
  Viability: 87%
[29]
  Viability: 95%

Source: ChEMBL document CHEMBL1124751, “Synthesis of perfluoroalkylated xylitol ethers and esters: new surfactants for biomedical uses” (J Med Chem, 1990)
